From PubChem BioAssay
PLCg1 inh: inhibitors of human phospholipase C gamma1 | purified PLC-gamma1, fluorogenic substrate, fluorescence | inhibition, % at 12.2 µM | 370,000 tested, 0.84% active
Tn7 DDE FP: disrupts Tn7 cyclic peptide binding to fibrin D-Dimer-E complex. P02675. FP displacement of FITC-Tn7 peptide from fibrin DD(E); 0% = median of compound wells per plate. inhibition, % at 8.3 µM. 370,000 tested, 0.13% active. AID 720508;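 active = inhibition above the mean of compounds falling within the control limits plus 3 SD of them, cut at about 14% in these data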;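 also: 0% = plate median of compound wells and 100% = 10 µM Aha-Tn7 peptide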
Target sequence (P02675 whole entry, looked up): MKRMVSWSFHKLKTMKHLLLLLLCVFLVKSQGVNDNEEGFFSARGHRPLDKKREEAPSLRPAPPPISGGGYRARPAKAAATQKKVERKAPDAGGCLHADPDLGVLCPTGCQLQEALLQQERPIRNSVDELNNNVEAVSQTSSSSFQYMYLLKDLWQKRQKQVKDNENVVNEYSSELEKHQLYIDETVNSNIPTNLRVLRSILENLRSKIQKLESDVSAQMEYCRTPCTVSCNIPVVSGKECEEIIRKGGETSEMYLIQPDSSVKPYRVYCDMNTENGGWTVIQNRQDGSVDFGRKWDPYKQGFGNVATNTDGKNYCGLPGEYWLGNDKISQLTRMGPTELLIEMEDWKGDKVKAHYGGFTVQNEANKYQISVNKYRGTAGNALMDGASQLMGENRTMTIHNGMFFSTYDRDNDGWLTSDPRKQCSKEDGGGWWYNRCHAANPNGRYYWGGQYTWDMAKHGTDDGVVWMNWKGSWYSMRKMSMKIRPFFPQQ
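Test system – human fibrin DD(E) · Times – 10 min preincubation, 3 h with tracer, room temperature · Detection – fluorescence polarization of the labelled Tn7 tracer · Measure – percent inhibition normalized to high-control wells · Benchmarks – high control wells with 10 µM unlabelled Aha-Tn7 peptide (full inhibition) · Repeats – singlicate testing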
DDE Tn6 FP inh: inhibitors of Tn6 peptide binding to human fibrin DD(E); P02675; Fibrin DD(E) TRITC-Tn6 fluorescence polarization displacement; inhibition, % at 8.3 µM; 370,000 tested, 0.21% active; AID 720509;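 active = inhibition above a per-campaign cutoff: mean of compounds within control limits plus 3 SD, cut at about 15% in these data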;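 also: 0% = median of all compound wells on the plate and 100% = blocking peptide control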
DNA FID counter: counter-screen for HCV NS3 helicase inhibitors: DNA intercalator displacement. 290,000 tested, 0.17% active. DNA fluorescent intercalator displacement, fluorescence. inhibition, % at 7.9 µM; in the data active = inhibition above about 37%;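 also: 0% = vehicle and 100% = reference compound; higher means more ethidium bromide displaced from hairpin DNA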
PLCb3 inh: blocks human PLC-beta3 enzyme activity; Q01970; Purified PLC-beta3, fluorogenic substrate, fluorescence; inhibition, % at 12.2 µM; 370,000 tested, 0.18% active; AID 720704; in the data active = inhibition above about 11%;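 also: 0% = median of compound wells on plate and 100% = full blocker control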
PLCg1 ctr: PLC-gamma1 inhibition, counter-screen for PLC-beta3 hits. shares compounds with PLCg1 inh. purified PLC-gamma1, fluorogenic substrate, fluorescence. inhibition, % at 12.3 µM. 3,300 tested, 3.1% active. AID 743258
PLCbeta3 conf: confirmation of human PLC-beta3 inhibitors. shares compounds with PLCg1 inh. purified PLC-beta3, fluorogenic substrate fluorescence. 3,300 tested, 1% active. inhibition, % at 12.3 µM; in the data active = inhibition above about 11%
* hit, by the source's call; x = no result shown. Compounds with a hit are over-represented: about 1.4% of the library has one in this group of screens. Rule as the data show it, unless noted: active = inhibition above about 9.5%; inactive = the rest.

SMILES	PLCg1 inh	Tn7 DDE FP	DDE Tn6 FP inh	DNA FID counter	PLCb3 inh	PLCg1 ctr	PLCbeta3 conf
O=S1(=O)CCN(CCc2ccccc2)CC1	5.8	-3.0	-5.1	x	12.1*	-8.3	-12.0
CCC(=O)Nc1cc(C(=O)OCC(=O)c2ccccc2Cl)ccc1C	12.9*	2.7	-3.5	-14.9	-1.5	1.9	1.6
Cc1ccc(-n2c(SCC(=O)Nc3cccc(S(=O)(=O)NC4=NCCCCC4)c3)nc3ccccc3c2=O)cc1	-1.4	4.9	4.9	-22.1	-0.2	x	x
CCCOP(=O)(c1ccc(N(C)C)cc1)C(O)c1ccccc1OC (configuration not stated)	10.5*	4.5	-1.8	-24.5	5.4	-1.1	0.8
NC(=O)c1ccsc1NC(=O)COC(=O)CNC(=O)c1cccc([N+](=O)[O-])c1	1.1	-0.7	-5.8	x	-7.4	x	x
Cc1cc(C)nc(N(C#N)Cc2ccc(Cl)cc2)n1	-3.4	-5.7	-14.9	-8.7	-7.4	x	x
Cn1c(=O)oc2cc(S(=O)(=O)N3CCC(C(=O)N4CCN(c5ccccc5)CC4)CC3)ccc21	4.4	-2.8	8.4	-3.5	2.6	x	x
COc1ccccc1NS(=O)(=O)c1cccc(NC(=O)Nc2ccccc2)c1	4.0	-6.6	-8.7	1.0	1.4	x	x
Cc1c(/C(O)=C2\C(=O)C(=O)N(CCCN(C)C)C2c2cccs2)cnn1-c1ccccc1 (configuration not stated)	-1.6	10.3	4.0	x	-8.7	x	x
Nc1[nH]c(=O)nc2snnc12	9.6*	-10.6	-2.7	x	10.0	-4.2	-4.1
COc1cc(C2=Nc3c(c(C)nn3-c3ccccc3)P(=O)(N3CCOCC3)O2)cc(OC)c1OC (configuration not stated)	-4.0	-8.6	-5.7	-10.7	-4.7	x	x
CC(C)(CO)Cc1cc(C(C)(C)C)c(O)c(C(C)(C)C)c1	11.0*	-2.3	-0.8	x	3.8	-6.7	-3.8
CCOC(=O)N1CCC(Nc2nc3ccccc3n3cnnc23)CC1	7.4	-7.0	1.2	-5.5	11.0*	-5.4	-4.2
COc1cc(=O)n(C)c2c(OCC3OC(C)(C)OC3(C)C)cccc12 (configuration not stated)	1.0	2.7	-2.6	-33.9	-1.4	x	x
CCOc1ccc(S(=O)(=O)N2CCC(C(=O)NCc3cccnc3)CC2)cc1	12.4*	-2.2	-7.9	-13.1	-2.8	-2.2	0.8
Cc1ccc(-c2cc(N)n(-c3ccccc3)n2)cc1	2.4	-4.4	4.0	-8.9	1.2	x	x
COC(=O)c1cc(COC(=O)c2nc3nc(C)cc(C)n3n2)oc1C	9.1	-6.5	-5.5	1.0	12.0*	0.6	2.8
CC(=O)NC(=S)Nc1ccc(NC(=S)NC(=O)/C=C/c2ccco2)cc1	0.1	4.0	-1.5	-5.7	0.6	x	x
COc1cccc(S(=O)(=O)Nc2ccc3c(c2)OCCO3)c1	9.6*	1.7	-2.4	-8.7	-3.4	-3.2	-1.0
COc1ccc(N2CC(C(=O)Nc3cccc(OC(C)C)c3)CC2=O)cc1 (configuration not stated)	1.0	5.2	5.1	-34.0	-7.6	x	x
COc1ccc(CNC(=O)C(=O)NCC(c2ccco2)N2CCOCC2)cc1 (configuration not stated)	10.0*	-6.6	2.6	-8.1	2.8	-5.3	-2.5
c1ccc(-c2oc3ncnc(NCCCn4ccnc4)c3c2-c2ccccc2)cc1	x	x	x	12.5	x	x	x
COc1ccc(CCN(C)C2CCCN(C(=O)Cn3cccn3)C2)cc1OC (configuration not stated)	-0.2	3.4	2.6	-4.4	-10.1	x	x
Cc1ccc(C)c(SCC(=O)NCc2ccco2)c1	0.1	0.0	-2.4	-20.3	12.3*	-8.4	-5.8
O=C(COC(=O)c1ccc(Br)cc1)NCC1CCCO1 (configuration not stated)	4.6	-7.2	-0.8	x	11.6*	6.3	0.0
SMILES	PLCg1 inh	Tn7 DDE FP	DDE Tn6 FP inh	DNA FID counter	PLCb3 inh	PLCg1 ctr	PLCbeta3 conf
O=C(CSc1ccc(-c2cccc([N+](=O)[O-])c2)nn1)N1CCCCC1	13.9*	-4.5	-7.6	-3.0	0.4	-1.6	2.6
CCOC(=O)CC(NC(=O)c1ccc(C)cc1)c1ccc(C)cc1 (configuration not stated)	0.6	3.7	8.7	-25.0	-0.1	x	x
CCOC(=O)[C@]12CCCC=C1N(CCCOC)C(=O)[C@@H]2CC(=O)NCc1ccc(C)o1	10.0*	3.7	-1.5	x	3.4	6.4	0.1
O=C(O)c1cccc(Nc2ccncc2[N+](=O)[O-])c1	10.5*	0.3	2.0	-3.7	6.3	-8.4	-2.1
O=C(O)c1ccc(-c2nnn(Cc3ccccc3F)n2)cc1	10.9*	5.2	0.4	3.5	-0.5	-4.7	-2.9
COc1ccccc1NS(=O)(=O)c1ccc(N/N=C(\C)C(C)C)c([N+](=O)[O-])c1	9.9*	3.4	-4.2	1.2	12.9*	7.6	3.1
Cc1cccc(NC(=S)Nc2cccc(C(F)(F)F)c2)n1	-0.5	0.7	0.4	-6.2	3.3	x	x
Cc1cccnc1NC(=O)Nc1cccc(C(F)(F)F)c1	10.3*	-0.7	-2.1	3.5	3.1	-5.2	-4.7
CC(C)(C)NC(=O)c1ccc2c(c1)N(CC(=O)N1CCCC1)C(=O)C(C)(C)O2	-1.9	-6.9	1.0	-16.9	-5.2	x	x
Oc1ccccc1C1=NCCNC(C(F)(F)F)=C1	-0.8	5.7	-6.5	-0.4	1.8	x	x
Nc1nc2cc(S(=O)(=O)N3CCOCC3)ccc2o1	1.8	0.4	-0.6	x	-2.2	x	x
COC(=O)c1ccc(NC(=S)NC(=O)c2cccnc2)cc1	0.2	5.5	7.7	-9.7	-7.3	x	x
COc1ccc(C(=O)N2CCC(C(=O)Nc3ccc4c(c3)OCCO4)CC2)cc1	9.0	-5.6	13.4	-19.0	12.0*	-7.6	-1.6
FC(F)(F)C1=CC(c2ccc(Cl)cc2)=NCCN1	11.4*	-2.3	-5.3	6.1	4.2	7.4	6.2
CCc1nc(N2CCC3(CC2)OCCO3)c2nnn(Cc3ccccc3Cl)c2n1	-3.7	-0.7	5.3	-21.0	0.8	x	x
Cc1nn(CCOc2ccccc2)c(=O)n1-c1cccc(F)c1	2.5	-4.6	-4.0	-7.0	5.5	x	x
O=C(O)c1cccc2cccc(-c3c4ccc(=O)c(O)c-4oc4c(O)c(O)ccc34)c12	39.0*	5.1	-7.2	x	-6.4	27.7*	-5.9
COCCCNc1ncnc2c1cnn2-c1ccc(C)cc1C	0.5	2.2	-0.1	-14.8	-3.0	x	x
COc1ccccc1CC(NC(C)=O)C(=O)NC1CCN(C(=O)Nc2ccc(F)cc2)CC1 (configuration not stated)	10.8*	-6.3	-1.9	-20.9	-9.2	-4.9	-1.2
